Results taken from ChEMBL document CHEMBL1146654, “3-(7-Azaindolyl)-4-arylmaleimides as potent, selective inhibitors of glycogen synthase kinase-3” (Bioorg Med Chem Lett, 2004).

Columns and labels:
[1] = tested on: Casein kinase I (Saccharomyces cerevisiae); assay: Inhibition of Casein kinase I; design: scale not given: the % may be the effect or the level left
[2] = molecular target: T1, Glycogen synthase kinase-3 beta (Homo sapiens, UniProt P49841); assay: Effective concentration of compound against glycogen synthase kinase-3 in HEK293 cells; type: functional, cell-based
Summary of the method: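 HEK293 cells exposed to compound; glycogen synthase activity then measured in cell extracts as ¹⁴C-UDP glucose incorporation into glycogen. EC₅₀ averaged from triplicate determinations.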
Target sequence in this assay (P49841 whole entry): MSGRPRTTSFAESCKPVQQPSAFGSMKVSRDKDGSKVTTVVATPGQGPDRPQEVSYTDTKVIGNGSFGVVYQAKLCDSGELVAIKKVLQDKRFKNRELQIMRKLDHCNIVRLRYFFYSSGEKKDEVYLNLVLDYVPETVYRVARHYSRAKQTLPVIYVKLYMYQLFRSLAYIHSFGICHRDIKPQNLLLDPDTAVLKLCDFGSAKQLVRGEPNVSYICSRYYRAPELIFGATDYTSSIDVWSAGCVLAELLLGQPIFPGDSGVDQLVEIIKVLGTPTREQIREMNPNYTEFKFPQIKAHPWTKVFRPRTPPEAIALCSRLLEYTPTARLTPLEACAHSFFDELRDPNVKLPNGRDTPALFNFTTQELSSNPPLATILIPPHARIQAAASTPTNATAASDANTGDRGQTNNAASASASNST

[3] = molecular target: Mitogen-activated protein kinase 9 (Homo sapiens) (UniProt P45984); assay: Inhibition of c-Jun N-terminal kinase 2-alpha 2; design: scale not given: the % may be the effect or the level left
[4] = molecular target: T2, Inhibitor of nuclear factor kappa-B kinase subunit alpha (Homo sapiens) (UniProt O15111); assay: Inhibition of I kappa-B kinase alpha; design: scale not given: the % may be the effect or the level left
T2 sequence (whole entry): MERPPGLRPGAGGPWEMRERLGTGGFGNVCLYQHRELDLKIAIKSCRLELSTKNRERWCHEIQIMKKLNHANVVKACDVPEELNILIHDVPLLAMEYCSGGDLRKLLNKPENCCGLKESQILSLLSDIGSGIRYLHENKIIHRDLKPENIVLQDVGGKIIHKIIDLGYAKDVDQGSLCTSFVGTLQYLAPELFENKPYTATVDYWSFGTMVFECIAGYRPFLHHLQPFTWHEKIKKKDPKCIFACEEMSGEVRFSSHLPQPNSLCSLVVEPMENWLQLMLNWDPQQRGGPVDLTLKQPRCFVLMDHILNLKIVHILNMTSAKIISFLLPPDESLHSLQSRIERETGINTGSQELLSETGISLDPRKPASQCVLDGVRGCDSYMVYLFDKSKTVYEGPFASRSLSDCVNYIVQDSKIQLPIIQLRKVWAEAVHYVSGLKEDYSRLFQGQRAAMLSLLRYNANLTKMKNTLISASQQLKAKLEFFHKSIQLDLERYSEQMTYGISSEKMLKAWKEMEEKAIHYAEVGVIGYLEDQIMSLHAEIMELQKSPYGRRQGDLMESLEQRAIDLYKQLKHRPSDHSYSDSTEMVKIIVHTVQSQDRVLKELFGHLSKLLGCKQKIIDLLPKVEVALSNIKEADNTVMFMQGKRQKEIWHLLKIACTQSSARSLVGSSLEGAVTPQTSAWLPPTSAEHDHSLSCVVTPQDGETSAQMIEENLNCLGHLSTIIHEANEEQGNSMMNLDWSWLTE

[5] = molecular target: RAF proto-oncogene serine/threonine-protein kinase (Homo sapiens) (UniProt P04049); assay: Inhibition of RAF proto-oncogene serine/threonine-protein kinase; design: scale not given: the % may be the effect or the level left
[6] = molecular target: Protein kinase C gamma type (Homo sapiens, UniProt P05129); assay: Inhibitory activity of 10 uM compound against protein kinase C-gamma using histone as substrate
[7] = molecular target: Tyrosine-protein kinase Blk (Mus musculus) (UniProt P16277); assay: Inhibition of B lymphoid tyrosine kinase; design: scale not given: the % may be the effect or the level left
[8] = molecular target: T3, Ribosomal protein S6 kinase alpha-5 (Homo sapiens, UniProt O75582); assay: (§1) Inhibition of MSK-1 kinase
[9] = molecular target: Cyclin-dependent kinase 1/cyclin B (Homo sapiens, UniProt P06493); assay: Inhibition of Cyclin-dependent kinase 1-cyclin B; type: protein-complex assay
[10] = molecular target: Tyrosine-protein kinase Yes (Homo sapiens) (UniProt P07947); assay: Inhibition of Yes tyrosine kinase; design: scale not given: the % may be the effect or the level left
[11] = molecular target: Tyrosine-protein kinase CSK (Homo sapiens) (UniProt P41240); assay: Inhibition of Tyrosine-protein kinase CSK; design: scale not given: the % may be the effect or the level left
[12] = molecular target: T1, Glycogen synthase kinase-3 beta; assay: Inhibition of glycogen synthase kinase-3 beta; design: scale not given: the % may be the effect or the level left
Target sequence in this assay (P49841 whole entry, looked up): as the sequence (P49841 whole entry) above

[13] = molecular target: T4, Dual specificity mitogen-activated protein kinase kinase 6 (Homo sapiens) (UniProt P52564); assay: Inhibition of Mitogen activated protein kinase kinase 6; design: scale not given: the % may be the effect or the level left
T4 sequence (whole entry): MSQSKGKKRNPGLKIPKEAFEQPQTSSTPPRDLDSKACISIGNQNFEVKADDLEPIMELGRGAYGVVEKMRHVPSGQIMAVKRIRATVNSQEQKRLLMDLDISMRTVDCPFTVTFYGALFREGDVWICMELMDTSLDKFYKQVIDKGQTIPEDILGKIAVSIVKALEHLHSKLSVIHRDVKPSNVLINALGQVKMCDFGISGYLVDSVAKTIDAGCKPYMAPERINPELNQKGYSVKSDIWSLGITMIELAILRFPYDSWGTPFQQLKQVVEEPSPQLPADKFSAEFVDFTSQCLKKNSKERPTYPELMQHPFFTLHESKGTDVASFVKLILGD

[14] = molecular target: CDK3/cyclin E (Homo sapiens) (UniProt P24864+O96020+Q00526); assay: Inhibition of Cyclin-dependent kinase 3-cyclin E; type: protein-complex assay; design: scale not given: the % may be the effect or the level left
[15] = molecular target: T5, Protein kinase C beta type (Homo sapiens, UniProt P05771); assay: Inhibition of protein kinase C-betaII at 10 uM
Target sequence in this assay (P05771 2-671 limits assumed): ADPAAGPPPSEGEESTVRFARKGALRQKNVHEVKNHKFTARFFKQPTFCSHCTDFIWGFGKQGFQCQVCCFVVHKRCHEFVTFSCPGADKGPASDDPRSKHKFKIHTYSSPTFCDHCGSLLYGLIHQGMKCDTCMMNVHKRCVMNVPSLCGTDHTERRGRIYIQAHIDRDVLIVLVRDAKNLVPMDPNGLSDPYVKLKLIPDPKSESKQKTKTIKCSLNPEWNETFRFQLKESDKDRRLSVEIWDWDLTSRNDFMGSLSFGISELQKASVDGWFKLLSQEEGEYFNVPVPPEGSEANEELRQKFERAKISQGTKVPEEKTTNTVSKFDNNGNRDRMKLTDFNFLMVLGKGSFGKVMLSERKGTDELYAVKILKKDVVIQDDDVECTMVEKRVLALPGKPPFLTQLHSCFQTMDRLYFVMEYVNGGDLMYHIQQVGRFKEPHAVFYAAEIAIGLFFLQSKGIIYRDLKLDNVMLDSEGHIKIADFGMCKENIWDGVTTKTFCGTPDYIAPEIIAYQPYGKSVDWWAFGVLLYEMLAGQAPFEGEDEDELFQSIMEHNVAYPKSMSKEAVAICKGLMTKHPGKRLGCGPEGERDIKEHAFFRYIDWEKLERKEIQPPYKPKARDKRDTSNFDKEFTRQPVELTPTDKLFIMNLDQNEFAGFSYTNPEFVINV

[16] = molecular target: T6, Serine/threonine-protein kinase Sgk1 (Homo sapiens) (UniProt O00141); assay: Inhibition of Serum/glucocorticoid regulated kinase; design: scale not given: the % may be the effect or the level left
T6 sequence (whole entry): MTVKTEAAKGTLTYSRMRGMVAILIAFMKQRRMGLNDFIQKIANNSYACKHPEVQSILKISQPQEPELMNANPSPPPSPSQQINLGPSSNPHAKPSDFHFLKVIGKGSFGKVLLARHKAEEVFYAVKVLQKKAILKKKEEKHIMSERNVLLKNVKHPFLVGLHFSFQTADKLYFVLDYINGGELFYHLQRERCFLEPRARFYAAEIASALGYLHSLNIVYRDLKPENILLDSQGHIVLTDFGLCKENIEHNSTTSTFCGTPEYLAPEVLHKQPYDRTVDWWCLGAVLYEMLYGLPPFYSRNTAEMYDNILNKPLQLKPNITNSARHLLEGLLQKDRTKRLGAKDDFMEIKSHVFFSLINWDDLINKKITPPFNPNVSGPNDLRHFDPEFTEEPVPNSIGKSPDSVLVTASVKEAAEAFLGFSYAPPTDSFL

[17] = molecular target: Casein kinase II (Homo sapiens) (UniProt P67870+P68400+P19784); assay: Inhibition of Casein kinase 2; type: protein-complex assay; design: scale not given: the % may be the effect or the level left
[18] = molecular target: T5, Protein kinase C beta type; assay: Inhibition of PKCbetaII; design: scale not given: the % may be the effect or the level left
Target sequence in this assay (P05771 2-671 limits assumed): as the sequence (P05771 2-671 limits assumed) above

[19] = molecular target: MAP kinase-activated protein kinase 2 (Homo sapiens) (UniProt P49137); assay: Inhibition of MAP kinase-activated protein kinase 2; design: scale not given: the % may be the effect or the level left
[20] = molecular target: Ribosomal protein S6 kinase alpha-3 (Homo sapiens, UniProt P51812); assay: Inhibition of Ribosomal S6 kinase 3
[21] = molecular target: T3, Ribosomal protein S6 kinase alpha-5; assay: as §1; design: scale not given: the % may be the effect or the level left
[22] = molecular target: T5, Protein kinase C beta type; assay: Inhibitory concentration against human protein kinase C-betaII using histone as substrate
[23] = molecular target: 3-phosphoinositide-dependent protein kinase 1 (Homo sapiens, UniProt O15530); assay: Inhibition of PDK1
[24] = molecular target: Tyrosine-protein kinase Lyn (Homo sapiens, UniProt P07948); assay: Inhibition of Protein tyrosine kinase Lyn

Chain of Tyrosine-protein kinase Yes (Homo sapiens) (P07947 2-543 limits assumed): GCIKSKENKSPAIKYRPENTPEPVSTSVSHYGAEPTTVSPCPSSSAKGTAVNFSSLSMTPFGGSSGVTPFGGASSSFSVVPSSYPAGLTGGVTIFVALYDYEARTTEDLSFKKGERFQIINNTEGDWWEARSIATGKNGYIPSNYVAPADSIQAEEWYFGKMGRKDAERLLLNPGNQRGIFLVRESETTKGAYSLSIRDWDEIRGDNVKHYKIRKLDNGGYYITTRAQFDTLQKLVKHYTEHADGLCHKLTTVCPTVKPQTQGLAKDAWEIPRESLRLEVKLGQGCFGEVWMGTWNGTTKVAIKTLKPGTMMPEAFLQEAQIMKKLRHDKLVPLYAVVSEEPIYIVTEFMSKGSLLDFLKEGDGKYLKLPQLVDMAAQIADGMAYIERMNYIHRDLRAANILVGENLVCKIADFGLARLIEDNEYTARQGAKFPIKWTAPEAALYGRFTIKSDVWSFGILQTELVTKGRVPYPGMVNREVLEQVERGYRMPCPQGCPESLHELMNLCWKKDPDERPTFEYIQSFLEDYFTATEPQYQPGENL
Chain of Tyrosine-protein kinase Blk (Mus musculus) (P16277 whole entry): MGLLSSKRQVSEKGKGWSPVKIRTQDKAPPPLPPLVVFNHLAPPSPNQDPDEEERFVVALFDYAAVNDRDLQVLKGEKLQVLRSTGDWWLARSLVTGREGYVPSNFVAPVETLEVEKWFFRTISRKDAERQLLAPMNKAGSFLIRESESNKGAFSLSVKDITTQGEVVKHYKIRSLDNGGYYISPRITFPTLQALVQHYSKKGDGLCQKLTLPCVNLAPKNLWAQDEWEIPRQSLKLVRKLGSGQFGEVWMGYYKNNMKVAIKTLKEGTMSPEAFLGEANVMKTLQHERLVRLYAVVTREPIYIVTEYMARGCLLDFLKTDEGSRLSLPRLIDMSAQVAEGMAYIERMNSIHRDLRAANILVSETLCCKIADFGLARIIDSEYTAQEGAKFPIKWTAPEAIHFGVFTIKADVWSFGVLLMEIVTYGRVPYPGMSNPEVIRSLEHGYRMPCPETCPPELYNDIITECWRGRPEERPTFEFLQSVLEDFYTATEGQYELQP
Chain of CDK3/cyclin E (Homo sapiens) (O96020 whole entry, looked up): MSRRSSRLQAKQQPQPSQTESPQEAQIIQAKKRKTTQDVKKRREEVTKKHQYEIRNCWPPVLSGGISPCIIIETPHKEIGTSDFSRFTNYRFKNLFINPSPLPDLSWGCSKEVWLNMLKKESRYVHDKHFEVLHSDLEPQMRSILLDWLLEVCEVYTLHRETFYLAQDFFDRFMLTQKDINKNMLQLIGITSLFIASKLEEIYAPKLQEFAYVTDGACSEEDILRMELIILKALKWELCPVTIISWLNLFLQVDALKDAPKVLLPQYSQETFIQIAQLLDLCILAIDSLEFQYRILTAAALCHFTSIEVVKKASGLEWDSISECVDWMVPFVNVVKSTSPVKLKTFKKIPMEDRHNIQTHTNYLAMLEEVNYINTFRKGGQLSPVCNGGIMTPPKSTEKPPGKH
Chain of CDK3/cyclin E (Homo sapiens) (P24864 whole entry, looked up): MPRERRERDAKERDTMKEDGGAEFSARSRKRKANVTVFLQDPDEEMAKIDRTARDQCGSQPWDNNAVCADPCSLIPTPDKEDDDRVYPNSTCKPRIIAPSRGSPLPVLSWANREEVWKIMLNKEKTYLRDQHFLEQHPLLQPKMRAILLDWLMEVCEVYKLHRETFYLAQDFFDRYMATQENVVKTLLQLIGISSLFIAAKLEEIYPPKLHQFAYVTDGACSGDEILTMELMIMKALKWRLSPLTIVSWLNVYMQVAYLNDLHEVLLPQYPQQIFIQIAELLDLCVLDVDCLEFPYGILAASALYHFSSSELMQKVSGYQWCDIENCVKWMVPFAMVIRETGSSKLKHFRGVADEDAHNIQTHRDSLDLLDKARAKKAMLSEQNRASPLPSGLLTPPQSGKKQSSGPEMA
Chain of CDK3/cyclin E (Homo sapiens) (Q00526 whole entry, looked up): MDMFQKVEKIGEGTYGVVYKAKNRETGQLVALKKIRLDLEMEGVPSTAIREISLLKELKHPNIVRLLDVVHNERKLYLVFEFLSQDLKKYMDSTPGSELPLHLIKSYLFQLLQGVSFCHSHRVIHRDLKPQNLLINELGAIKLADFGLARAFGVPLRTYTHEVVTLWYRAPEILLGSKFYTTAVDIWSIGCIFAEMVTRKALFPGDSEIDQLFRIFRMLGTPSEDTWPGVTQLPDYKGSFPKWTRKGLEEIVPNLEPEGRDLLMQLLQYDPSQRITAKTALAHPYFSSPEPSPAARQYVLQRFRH
Chain of RAF proto-oncogene serine/threonine-protein kinase (Homo sapiens) (P04049 whole entry): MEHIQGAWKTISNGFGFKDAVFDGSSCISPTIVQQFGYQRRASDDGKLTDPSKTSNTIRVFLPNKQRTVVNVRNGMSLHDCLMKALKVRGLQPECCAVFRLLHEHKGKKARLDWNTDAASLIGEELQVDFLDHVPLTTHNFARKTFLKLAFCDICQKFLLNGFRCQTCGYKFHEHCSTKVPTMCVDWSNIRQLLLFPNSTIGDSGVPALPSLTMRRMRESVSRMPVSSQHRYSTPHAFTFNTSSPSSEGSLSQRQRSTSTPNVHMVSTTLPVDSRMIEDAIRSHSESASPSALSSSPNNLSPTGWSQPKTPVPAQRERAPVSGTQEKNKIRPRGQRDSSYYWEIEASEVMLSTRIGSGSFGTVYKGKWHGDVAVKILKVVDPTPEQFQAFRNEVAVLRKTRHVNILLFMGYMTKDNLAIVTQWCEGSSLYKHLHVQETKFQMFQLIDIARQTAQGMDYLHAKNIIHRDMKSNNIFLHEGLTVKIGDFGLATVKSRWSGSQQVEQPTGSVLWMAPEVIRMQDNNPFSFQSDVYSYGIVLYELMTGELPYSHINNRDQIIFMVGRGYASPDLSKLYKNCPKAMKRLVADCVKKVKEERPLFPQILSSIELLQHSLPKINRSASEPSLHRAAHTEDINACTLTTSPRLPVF
Chain of Tyrosine-protein kinase CSK (Homo sapiens) (P41240 2-450 limits assumed): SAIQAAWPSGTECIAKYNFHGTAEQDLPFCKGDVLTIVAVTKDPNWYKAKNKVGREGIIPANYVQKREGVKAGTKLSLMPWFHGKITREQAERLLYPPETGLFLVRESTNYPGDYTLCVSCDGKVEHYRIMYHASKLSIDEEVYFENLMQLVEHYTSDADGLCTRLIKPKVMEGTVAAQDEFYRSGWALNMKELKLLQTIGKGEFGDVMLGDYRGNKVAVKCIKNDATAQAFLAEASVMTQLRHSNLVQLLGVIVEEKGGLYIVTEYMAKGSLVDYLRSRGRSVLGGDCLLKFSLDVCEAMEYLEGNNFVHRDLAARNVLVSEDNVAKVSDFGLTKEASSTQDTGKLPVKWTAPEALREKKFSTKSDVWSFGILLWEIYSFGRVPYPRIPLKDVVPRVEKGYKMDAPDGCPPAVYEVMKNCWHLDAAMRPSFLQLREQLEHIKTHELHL
Chain of Mitogen-activated protein kinase 9 (Homo sapiens) (P45984 whole entry, looked up): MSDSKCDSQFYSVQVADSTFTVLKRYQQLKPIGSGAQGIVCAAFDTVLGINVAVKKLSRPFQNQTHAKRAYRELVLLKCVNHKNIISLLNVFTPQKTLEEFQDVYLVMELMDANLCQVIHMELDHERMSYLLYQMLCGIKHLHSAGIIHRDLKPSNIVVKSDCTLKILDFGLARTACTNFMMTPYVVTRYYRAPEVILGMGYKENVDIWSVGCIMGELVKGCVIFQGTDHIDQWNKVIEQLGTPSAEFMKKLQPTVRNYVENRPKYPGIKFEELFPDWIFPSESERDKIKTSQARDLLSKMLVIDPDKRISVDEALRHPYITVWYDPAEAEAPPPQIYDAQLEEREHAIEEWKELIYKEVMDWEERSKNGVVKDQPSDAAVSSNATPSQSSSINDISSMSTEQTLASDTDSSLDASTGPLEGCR

| EC50 [2] [nM] | Activity [3] [%] | Activity [4] [%] | Activity [5] [%] | inhibition [6] [%] | Activity [7] [%] | IC50 [9] [nM] | Activity [10] [%] | Activity [11] [%] | Activity [12] [%] | Activity [13] [%] | Activity [14] [%] | Activity [16] [%] | Activity [17] [%] | Activity [18] [%] | Activity [19] [%] | IC50 [20] [nM] | Activity [21] [%] | IC50 [22] [nM] | SMILES | also measured |
| --- | --- | --- | --- | --- | --- | --- | --- | --- | --- | --- | --- | --- | --- | --- | --- | --- | --- | --- | --- | --- |
| 620 | 93 | 76 | 74 | < 50 | 67 | 5800 | 93 | 74 | 3 | 86 | 62 | 87 | 56 | 70 | 85 | – | – | – | O=C1NC(=O)C(c2cn(CCCO)c3ncccc23)=C1c1ncc(C(F)(F)F)cc1Cl | Activity [1]: 66%; IC50 [8]: > 10000 nM; inhibition [15]: < 50% |
| – | 63 | 83 | 74 | < 50 | 75 | 700 | 89 | 89 | 1 | 83 | 26 | 98 | 93 | 32 | 97 | 2000 | 57 | 4360 | COCCCn1cc(C2=C(c3ccccc3O)C(=O)NC2=O)c2cccnc21 | – |
| 40 | 84 | 89 | 92 | < 50 | 63 | 170 | 42 | 95 | 0 | 95 | 3 | 105 | 103 | 15 | – | 640 | 61 | 2260 | COc1ccccc1C1=C(c2cn(CCCNC(=O)OC(C)(C)C)c3ncccc23)C(=O)NC1=O | IC50 [23]: 570 nM; IC50 [24]: 1800 nM |
